Shown are actives, neighbours in structure and some others; about 2.6% of the full set was active somewhere.
Platelet DG rel – platelet dense granule release activity | human platelet-rich plasma, SFLLRN dense granule ATP release, luminescence | inhibition, %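 (compounds screened at 7.5 µM in platelet-rich plasma)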 | 300,000 tested, 0.22% active;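 active means mean replicate score, as percent of positive control, at or above 50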
SENP6 inh – SENP6 protease inhibition. Recombinant SENP6 catalytic domain, aminoluciferin luminescence. Q9GZR1. 330,000 tested, 1.8% active. inhibition, % at 10 µM;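 active means inhibition above about 50% at the single tested dose, limit read from the data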
SENP7 inh – inhibitors of human SENP7 protease | Q9BQF6 | recombinant SENP7, Z-RLRGG-aminoluciferin luminescence, 40 min | inhibition, % at 5 µM | 330,000 tested, 1.5% active;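 active means inhibition above about 50% at the single test dose, limit read from the data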
SENP1 inh – inhibitors of human SENP1 SUMO protease catalytic domain. recombinant SENP1 catalytic domain, CyPet-SUMO1-YPet FRET cleavage. inhibition, % at 10 µM. 360,000 tested, 0.21% active;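 active means inhibition at least 30% at 10 µM, raw YFP signal under a set limit, fluorescence ratio 0.5 to 1.5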
Target sequence (Q9P0U3 419-644 limits assumed): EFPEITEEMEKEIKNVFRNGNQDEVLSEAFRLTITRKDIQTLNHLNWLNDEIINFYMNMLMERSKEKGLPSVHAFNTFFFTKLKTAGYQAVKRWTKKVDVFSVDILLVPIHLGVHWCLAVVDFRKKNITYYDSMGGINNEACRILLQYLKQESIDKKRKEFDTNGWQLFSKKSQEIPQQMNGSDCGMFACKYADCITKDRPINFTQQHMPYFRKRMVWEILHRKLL
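Material – human SENP1 catalytic domain · Input – SENP1 enzyme, 20 pM final · Compound dosing – single concentration of 10 µM compound, 0.5% DMSO final · Timing – enzyme reaction for 50 min at room temperature, dark · Measured by – FRET fluorescence in CFP and YFP emission channels · Control set – no-enzyme wells low, DMSO-plus-enzyme wells high control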
SENP8 block-1 – SENP8 (human) protease inhibition; recombinant SENP8, Nedd8 substrate fluorescence; 360,000 tested, 0.64% active; Q96LD8; AID 602440; inhibition, % at 20 µM; in the data active means inhibition mostly above about 40%, no sharp cut-off; inactive means mostly below about 27%
Target sequence (Q96LD8 whole entry, looked up): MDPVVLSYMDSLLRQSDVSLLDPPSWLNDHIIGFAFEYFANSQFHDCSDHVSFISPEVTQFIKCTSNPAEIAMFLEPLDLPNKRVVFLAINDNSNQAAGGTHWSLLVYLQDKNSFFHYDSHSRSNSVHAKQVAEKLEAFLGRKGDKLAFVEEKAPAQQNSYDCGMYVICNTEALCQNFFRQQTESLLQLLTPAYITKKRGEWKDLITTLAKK
SENP8 block-2 – SENP8 protease inhibition. inhibition, % at 10 µM. AID 2540. Q96LD8. 330,000 tested, 1.2% active. purified SENP8, Z-RLRGG-aminoluciferin cleavage, luminescence; in the data active means inhibition above about 50%
SENP8 confirm – confirmation of human SENP8 protease inhibitors; shares compounds with SENP7 inh; Recombinant SENP8, Z-RLRGG-aminoluciferin luminescence, 60 min; inhibition, % at 12.5 µM; 6,200 tested, 40% active;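 active means mean inhibition across replicates above about 50%, limit read from the data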
SENP6 confirm – human SENP6 inhibition, confirmed | shares compounds with SENP7 inh | recombinant SENP6, Z-RLRGG-aminoluciferin luminescence | inhibition, % at 12.5 µM | 6,200 tested, 58% active
SENP7 confirm – confirmation of human SENP7 protease inhibitors. recombinant SENP7, Z-RLRGG-aminoluciferin luminescence, 40 min. inhibition, % at 12.5 µM. shares compounds with SENP7 inh. 6,200 tested, 69% active
Casp3 select – inhibits human caspase-3 in SENP selectivity test. shares compounds with SENP7 inh. inhibition, % at 12.5 µM. purified caspase-3, Z-DEVD-aminoluciferin luminescence, 60 min. 6,200 tested, 60% active;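 active means mean inhibition above about 50%, limit read from the data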
Target sequence (P42574 28-227 limits assumed): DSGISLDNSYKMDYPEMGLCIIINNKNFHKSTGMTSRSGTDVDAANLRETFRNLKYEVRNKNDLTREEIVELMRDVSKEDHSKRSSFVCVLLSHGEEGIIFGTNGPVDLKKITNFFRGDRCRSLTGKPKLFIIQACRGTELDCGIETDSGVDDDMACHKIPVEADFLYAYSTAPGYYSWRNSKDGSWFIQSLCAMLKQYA
Luc interf – interferes with luciferase luminescence in SENP counter-screen | Pre-incubated SENP8/Z-RLRGG-aminoluciferin, luciferase luminescence interference | shares compounds with SENP7 inh | inhibition, % at 12.5 µM | 6,200 tested, 39% active;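 active means mean inhibition above about 50% when retested at one dose, limit read from the data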
A number is an active result; n = inactive; x = no result shown.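 How the source made its calls, unless noted: active means mean inhibition above about 50% in the one-dose retest (limit read from the data); inactive means the rest.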

SMILES	Platelet DG rel	SENP6 inh	SENP7 inh	SENP1 inh	SENP8 block-1	SENP8 block-2	SENP8 confirm	SENP6 confirm	SENP7 confirm	Casp3 select	Luc interf
COC(=O)c1ccc(NC(=O)c2cc3sccc3n2C)cc1	n	x	x	n	n	x	x	x	x	x	x
CC(=O)Nc1ccc(S(=O)(=O)NC2(C(F)(F)F)NC(=O)N(Cc3ccccc3)C2=O)cc1 (stereo unspecified)	n	n	n	n	n	n	x	x	x	x	x
COc1ccc(C(=O)Nc2ccc3c(c2)OCCO3)cc1Br	n	72	61	n	n	56	n	n	80	54	n
O=C(NCCSc1ccccc1)c1ccc(Br)cc1	n	67.6	n	n	n	n	52.5	n	75.9	n	n
Cc1noc(/C=C/c2ccccn2)c1[N+](=O)[O-]	n	n	n	n	n	n	x	x	x	x	x
N/C(=N/OC(=O)c1ccccc1Cl)c1nonc1N	54	97	99	n	n	96	100	101	104	99	98
COc1ccc(NC(=O)Nc2nccs2)cc1	n	73.9	56.4	n	n	n	n	n	79.6	77.0	63.4
c1ccc(N2CCN(c3nc4cc5c(cc4s3)OCO5)CC2)cc1	n	n	n	n	n	n	x	x	x	x	x
Oc1c(/C=N/c2ccccn2)sc2ccccc12	86	98	95	n	n	95	96	97	102	96	n
COc1cccc(NC(=O)CN(C)C(=O)c2csc3c2CCCC3)c1	x	n	n	n	n	n	x	x	x	x	x
O=C(/C(C=Nc1ccc(F)cc1)=C(/O)c1ccco1)C(F)(F)F	n	77	79	n	n	n	n	n	n	n	n
CCOC(=O)c1cccc(NC(=O)Nc2ccc(OCC)cc2)c1	n	n	n	n	n	n	x	x	x	x	x
CNC[C@@H]1OCc2ccccc2-c2ccccc2C(=O)N([C@H](C)CO)C[C@@H]1C	x	x	x	n	n	x	x	x	x	x	x
O=C(Nc1ccc([N+](=O)[O-])cc1)C(c1ccccc1)c1ccccc1	x	x	x	n	n	x	x	x	x	x	x
Cc1cc(C)c2c(n1)SCC(=O)N2CC(=O)Nc1cc(F)ccc1F	n	n	n	n	n	n	x	x	x	x	x
Cc1ccc(C(=O)COC(=O)CCNS(=O)(=O)c2ccccc2F)cc1	x	n	n	n	n	n	x	x	x	x	x
COc1ccc(OC)c(-n2nnnc2SCC(=O)Nc2ccc(C(=O)N3CCCCC3)cc2)c1	n	n	57.2	n	n	n	n	n	n	n	n
O=C(CSc1ncccc1-c1nc2ccccc2[nH]1)N1CCc2ccccc21	n	n	55	n	n	n	n	n	n	n	n
COc1ccc(N=Cc2sc3ccccc3c2Cl)cc1	n	n	58	n	n	n	n	n	n	n	n
CCOC(=O)c1c(C)nc2c(c1-c1cc(OC)ccc1OC)C(=O)c1ccccc1-2	n	n	n	n	n	n	x	x	x	x	x
O=C(Cc1ccc([N+](=O)[O-])cc1)N/N=C/c1ccc([N+](=O)[O-])o1	n	n	n	n	n	n	x	x	x	x	x
COc1cc(/C=C2/C(=O)N(c3ccc(C(=O)O)cc3)N=C2C)cc(OC)c1O	n	n	n	n	n	n	x	x	x	x	x
O=C(NCCCNC(=O)c1ccco1)c1cccc(F)c1	n	n	n	n	n	n	x	x	x	x	x
Cc1cc(NC(=O)CSc2ccnc(=O)[nH]2)no1	n	n	n	n	n	n	x	x	x	x	x
COC(=O)c1ccc(NC(=O)CCC(=O)c2ccc(F)cc2)cc1	n	n	n	n	n	n	x	x	x	x	x
SMILES	Platelet DG rel	SENP6 inh	SENP7 inh	SENP1 inh	SENP8 block-1	SENP8 block-2	SENP8 confirm	SENP6 confirm	SENP7 confirm	Casp3 select	Luc interf
CCOC(=O)C1CCN(S(=O)(=O)c2cn(C)c(C)n2)CC1	n	n	n	n	n	n	x	x	x	x	x
O=C(OCc1cc(=O)n2ccsc2n1)c1ccc(O)cc1O	x	63.6	n	n	n	n	55.1	n	79.4	76.0	61.3
O=C(O)c1ccc(/C=N\Nc2ccccn2)cc1	52.8	91.7	94.9	n	n	88.8	94.6	96.0	101.8	98.2	88.9
COc1cccc(NC(=O)c2ccccc2F)c1	x	51.3	n	n	n	n	n	n	67.0	72.0	53.1
CC(C)(C)NC(=O)CN(C(=O)CSc1nnc(COc2ccccc2)o1)c1cccc(F)c1	n	n	52.4	n	n	n	n	n	n	n	n
NC(=O)COC(=O)c1ccccc1Nc1ccc(SC(F)F)cc1	n	64	n	n	n	n	61	60	77	n	69
Cc1ccc(CN=c2c([N+](=O)[O-])nn(-c3ccc4c(c3)OCCO4)n2O)cc1	n	59	n	n	n	n	n	n	58	n	n
CCCNC(=O)c1cc(C2CCCN(C(=O)c3cc(F)ccc3C)C2)on1 (stereo unspecified)	x	x	x	n	n	x	x	x	x	x	x
CCCNC(=O)C1CC(=O)N(c2ccc(OCc3ccc(F)cc3)cc2)C1 (stereo unspecified)	n	87	88	n	n	87	n	56	71	94	n
CN(C)c1ccc(/C=N\Nc2ccccn2)cc1	n	68.1	54.2	n	n	n	58.0	56.9	86.2	67.8	n
CCn1c(/C=C/c2c(C)n(CC)c3ccccc23)nc2ccccc2c1=O	n	n	n	n	n	n	x	x	x	x	x
O=C(O)c1ccc(-c2nc(-c3ccc(Cl)cc3Cl)cs2)cc1	n	60	n	n	n	n	n	n	n	n	n
c1cncc(CN=C2Nc3ccccc3CS2)c1	n	n	n	n	n	n	x	x	x	x	x
C[C@H]1CN([C@@H](C)CO)C(=O)c2cc(Br)cnc2O[C@@H]1CN(C)S(=O)(=O)c1cn(C)cn1	x	x	x	n	n	x	x	x	x	x	x
O=C(COC(=O)CN1C(=O)NC2(CCCC2)C1=O)Nc1c(Cl)cccc1C(F)(F)F	n	n	n	n	n	n	x	x	x	x	x
COc1ccccc1/C=C1\Cc2ccccc2C1=O	n	x	x	n	n	x	x	x	x	x	x
Cc1ccsc1/C=C/c1ccc2cccc(O)c2n1	n	94	91	n	n	86	95	97	101	91	84
COc1ccc(C(=O)N=c2nc3ccccn3s2)cc1	50	95	98	n	n	90	88	91	96	82	n
CC1(C)CC(NC(=O)c2cccc(S(=O)(=O)N(Cc3ccccc3)c3ccccc3)c2)CC(C)(C)N1	n	n	n	n	n	n	x	x	x	x	x
